Results of several laboratories.
Lines come from different studies, so protocols differ.
Target: MAP/microtubule affinity-regulating kinase 3 (MARK3, Homo sapiens, UniProt P27448)

N[C@@H]1CCN(c2nccc(-c3cnn4ncccc34)n2)C1 — remaining binding (binding; 1 µM): 100%
C[C@@H](c1ccc(-n2cnc3c(N)ncnc32)cc1)N1CCc2nn(C)c(Cc3ccccc3)c2C1=O — remaining binding (binding, competition with immobilised ligand; 0.1 µM): 93%
CC(C)(C)c1ccc(-c2nc(CBr)nn2-c2cccc(O)c2)cc1 — remaining binding (cell-free assay, competition with immobilised ligand; 10 µM): 85%
Cc1cnc(Nc2ccc(C(=O)N3CCC(N4CCCC4)CC3)cc2)nc1-c1cc2ccccc2s1 — remaining binding (binding, competition with immobilised ligand; 1 µM): 100%
C=CC(=O)N1CCC(C(=O)NCC(=O)N2CCN(c3nc(-c4cnc(N)nc4C(F)F)nc(N4CCOCC4)n3)CC2)CC1 — remaining binding (binding, competition with immobilised ligand; 1 µM): 65%
CO[C@H]1CC[C@H](CNc2ccc(S(=O)(=O)NC(=O)c3ccc(N4CCN(CC5=C(c6ccc(Cl)cc6)CC(C)(C)CC5)CC4)cc3Oc3cnc4[nH]ccc4c3)cc2[N+](=O)[O-])CC1 — remaining binding (cell-free assay, competition with immobilised ligand; 1 µM): 96%
CC1CCCN1c1nccc(-c2cnn3ncccc23)n1 (stereo not shown) — remaining binding (binding; 1 µM): 100%
COc1ncc2cc3ccccc3nc2c1C#N — remaining binding (cell-free assay, competition with immobilised ligand; 5 µM): 100%
CNC(=O)[C@@H]1CC[C@@H](n2c(-c3ccc4cnccc4c3)nc3ccc(C(=O)NCc4cccc(C(N)=O)c4)cc32)C1 — remaining binding (binding, competition with immobilised ligand; 1 µM): 59%
O=C(NCCCN1CCOCC1)c1ccc(Nc2nccc(-c3cc4ccccc4s3)n2)cc1 — remaining binding (binding, competition with immobilised ligand; 1 µM): 100%
Cc1noc([C@H]2C[C@@H](c3ccc(C(F)(F)F)cc3)CN(C(=O)N3CCS(=O)(=O)C3)C2)n1 — remaining binding (cell-free assay, competition with immobilised ligand; 1 µM): 100%
C[C@@H]1CCN(c2nccc(-c3cnn4ncccc34)n2)C1 — remaining binding (binding; 1 µM): 100%
C[C@H](c1cccc(C#N)c1)n1cc(Cl)cc(C(N)=O)c1=N — remaining binding (cell-free assay, competition with immobilised ligand; 1 µM): 100%
CN(C)c1nccc(-c2cnn3ncccc23)n1 — remaining binding (binding; 1 µM): 100%
C[C@H](c1ccc(F)cc1)N(Cc1cccc(C(=O)O)c1)C(=O)c1cnc2ccccc2c1 — remaining binding (cell-free assay, competition with immobilised ligand; 1 µM): 100%
C[C@@H]1CN(c2ccc3ncc(-c4ccc5[nH]nc(C6CC6)c5c4)n3n2)C[C@H](C)O1 — remaining binding (binding, competition with immobilised ligand; 50 nM): 100%
